Measured values of several laboratories.
Compare with care: the assays were run in different laboratories.
Observed: thermal stability
Method: DSF
SIRT2: NAD-dependent protein deacetylase sirtuin-2 (SIRT2, Homo sapiens, UniProt Q8IXJ6)
DCLK1: Serine/threonine-protein kinase DCLK1 (DCLK1, Homo sapiens, UniProt O15075)
GAK: Cyclin-G-associated kinase (GAK, Homo sapiens, UniProt O14976)
lecA: PA-I galactophilic lectin (lecA, Pseudomonas aeruginosa, UniProt Q05097)

Cc1cc(C)nc(SCC(=O)Nc2ncc(Cc3cccc(OCc4cn(Cc5ccccc5C)nn4)c3)s2)n1 — ΔTm (SIRT2; 25 µM): 4.26 °C
CCC1(CC)NC(=O)c2c(c3ccc(Cl)c(Cl)c3n2C)C1C#N (centres unmarked) — ΔTm (DCLK1; 10 µM): 0 °C
FC(F)(F)c1ccc2nccc(Nc3ccc(Cl)cc3)c2c1 — ΔTm (GAK; 10 µM): 4.3 °C
Cc1cc(C)nc(SCC(=O)Nc2ncc(Cc3cccc(OCc4cn(Cc5ccc(OCCN6CCOCC6)cc5)nn4)c3)s2)n1 — ΔTm (SIRT2; 25 µM): 6.63 °C
CCN1CCC2(CC1)NC(=O)c1c(c3ccc(Cl)c(Cl)c3n1C)C2C#N (racemic) — ΔTm (DCLK1; 10 µM): 0.1 °C
COc1ccccc1Nc1ccnc2ccc(C(F)(F)F)cc12 — ΔTm (GAK; 10 µM): 3 °C
N#Cc1cccc(O)c1O — ΔTm (lecA; 4 mM): 1.8 °C
Cn1c2c(Cl)c(Cl)ccc2c2cn[nH]c(=O)c21 — ΔTm (DCLK1; 10 µM): -0.2 °C
Fc1cc(Nc2ccnc3ccc(C(F)(F)F)cc23)cc(F)c1F — ΔTm (GAK; 10 µM): 3.7 °C
CCCCCCCC(=O)Nc1ncc(Cc2cccc(OCc3cn(CCOC)nn3)c2)s1 — ΔTm (SIRT2; 25 µM): 4.28 °C
CC(C)(C)c1ccc(O)c(O)c1 — ΔTm (lecA; 4 mM): -15.4 °C
